The nature of series [1]: Induction of DNA fragmentation in human HepG2/C3A cells at 0.3 uM after 24 hrs by alkaline comet assay (reference value: 3.69%). The series is classed as toxicity, cell-based. The method, boiled down: (§1)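 Alkaline comet assay on C3A cells, 100,000 per well, pre-incubated 24 h with compound at 3, 1, 0.3 or 0.1 µM. Cells embedded in agarose on slides, lysed 1 h, electrophoresed 20 min at 300 mA, neutralized, stained with gel red. % tail DNA measured by fluorescence microscopy; compared with negative control by Mann-Whitney U test.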

Series [2] in a line: Induction of DNA fragmentation in human HepG2/C3A cells at 0.1 uM after 24 hrs by alkaline comet assay (reference value: 3.69%). The series is classed as toxicity, cell-based. The method, boiled down:
as §1

The nature of series [3]: Cytotoxicity against mouse J774 cells assessed as viability at 1 uM after 7 days by neutral red uptake assay. The format is cell-based. The note with it: read-out: Activity. The method, boiled down:
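Uninfected J774 macrophages exposed to compound in parallel with the infection assay; viability read by neutral red uptake over the same exposure period.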

The subject of series [4] is Mycobacterium tuberculosis. The experiment in a line: Antimycobacterial activity against Mycobacterium tuberculosis H37Rv expressing pSMT1 after 1 to 7 days by luminescent assay. The format is functional. The method, boiled down: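 Luminescent M.tb. H37Rv carrying pSMT1 (luxAB, hsp60 promoter) in 7H9 + 10% FCS. Bacteria filtered, recovered 1 h at 37 °C, 5% CO2, added at 50,000 RLU/ml. Serial dilutions from 1 mM DMSO stocks, triplicate wells. Luminometry after 1, 3 and 7 days; MIC50 = 50% growth reduction.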

Series [5] in a line: Cytotoxicity against human HepG2/C3A cells after 24 hrs by neutral red uptake assay. The series is classed as cell-based. The method, boiled down: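 C3A hepatocytes in DMEM + 10% FCS, 40,000 per well, recovered at 37 °C, 5% CO2. Exposed 24 h to final 10, 3, 1, 0.3, 0.1 µM from 1 mM DMSO stocks. Neutral red added for 3 h, extracted with ethanol/acetic acid, OD read at 530 nm with 620 nm reference. IC50 = 50% neutral red uptake.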

Series [6] is described as follows: Induction of DNA fragmentation in human HepG2/C3A cells at 1 uM after 24 hrs by alkaline comet assay (reference value: 3.69%). The format is toxicity, cell-based. The method, boiled down: as §1
For series [7], the system named is Mycobacterium tuberculosis. The experiment in a line: Antimycobacterial activity against Mycobacterium tuberculosis H37Rv infected in mouse J774 cells assessed as reduction of parasite growth at 1 uM after 1 day by luminescence assay. The format is functional. Further details: scale not given: the % may be the effect or the level left. The method, boiled down: (§2)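 Murine J774 macrophages, 100,000 per well, recovered overnight, then infected with luminescent M.tb. H37Rv (10^4 CFU, MOI 0.1) in DMEM with penicillin and Fungizone. Cells treated with compound at final 10, 3, 1, 0.3, 0.1 µM. Monolayers lysed after 1, 3 or 7 days; intracellular bacteria read by luminometry of lysate. Triplicate cultures, mean RLU.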

The test system of series [8] is Mycobacterium tuberculosis. The experiment in a line: Antimycobacterial activity against Mycobacterium tuberculosis H37Rv infected in mouse J774 cells assessed as reduction of parasite growth at 0.3 uM after 7 days by luminescence assay. The format is functional, organism-based. The method, boiled down: as §2
Series [9] is described as follows: Selectivity index, ratio of IC50 for human HepG2/C3A cells to MIC50 for Mycobacterium tuberculosis H37Rv. The series is classed as functional. The method, boiled down: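 Selectivity index is the IC50 from the C3A neutral red uptake assay divided by the MIC50 against luminescent M.tb. H37Rv.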
Series [10] is described as follows: Induction of DNA fragmentation in human HepG2/C3A cells at 3 uM after 24 hrs by alkaline comet assay (reference value: 3.69%). The series is classed as toxicity, cell-based. The method, boiled down: as §1
Series [11] concerns Mycobacterium tuberculosis. The experiment in a line: Antimycobacterial activity against Mycobacterium tuberculosis H37Rv infected in mouse J774 cells assessed as reduction of parasite growth at 1 uM after 3 days by luminescence assay. The series is classed as functional. More on the design: scale not given: the % may be the effect or the level left. The method, boiled down:
as §2

In the next series the test system is Salmonella typhimurium. The experiment in a line: Genotoxicity in Salmonella Typhimurium expressing episomal lux operon assessed as concentration required to cause toxicity in presence of S9 fraction. The format is organism-based. The note with it: salmonella enterica subsp. enterica serovar typhimurium. The method, boiled down: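 VITOTOX with genetically engineered Salmonella typhimurium strains, with or without S9 from aroclor-treated rat liver. Genotoxicity reported by a luxCDABE reporter under the RecN promoter. Tested at 10, 1 and 0.1 µM; lowest concentration showing cytotoxicity recorded.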

Series [12] deals with Mycobacterium tuberculosis. The experiment in a line: Antimycobacterial activity against Mycobacterium tuberculosis H37Rv expressing pSMT1 after 1 to 7 days by BACTEC 460-TB assay. The format is functional. The method, boiled down:
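Radiometric BACTEC 460-TB culture of M.tb. H37Rv in 7H9-based medium. Pre-culture grown to GI 300, then inoculated into a fresh vial with serial compound dilutions made at 40x final concentration from 1 mM DMSO stocks. GI (14C-palmitate to 14CO2) read daily against untreated inocula diluted 100-fold at inoculation. MIC99 taken as 99% inhibition. Each measurement done at least twice.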

Series [13] concerns Mycobacterium tuberculosis. The experiment in a line: Antimycobacterial activity against Mycobacterium tuberculosis H37Rv infected in mouse J774 cells assessed as reduction of parasite growth at 1 uM after 7 days by luminescence assay. The series is classed as functional. More on the design: scale not given: the % may be the effect or the level left. The method, boiled down:
as §2

As a reminder, the MIC50 is the lowest concentration that inhibits either 50% of growth or 50% of the strains tested, depending on the study. A word on the IC50: it is the concentration at which inhibition is half-maximal. For orientation: MIC99 means an inhibitory concentration at the 99% level, which refers to growth in some studies and to a panel of isolates in others.

≈ marks a conversion by molar mass, not a printed value. Calls of active or inactive are those of the source. The calls are words filed in the database; no cut-off is given here.

Regarding `Cc1ccc2c3c(cnc2c1)C(=O)c1ccccc1C3=O`, the Activity is recorded as 2.52% in series [1]; 3.47% in series [2]; 2.15% in series [6]; 47.6% in series [7]; 3.31% in series [10]; 74.2% in series [11]. In addition, the results for the Activity (with Salmonella typhimurium; in [13]) were 10 µM and 83.5%, respectively. In [3], the viability at 168 h, 1 µM was 92.9%. The compound further gave an MIC50 in [4] of 0.21 µM (≈ 0.0574 µg/mL). In series [5], this compound displayed an IC50 of 3.21 µM. Besides, the result in series [8] was inactive. Also, the “Selectivity Index” value in [9] came to 15.29. In series [12], this compound gave an MIC99 of 0.64 µM (≈ 0.175 µg/mL).
In the case of `NNC(=O)c1ccncc1` [ISONIAZID], in [4], the MIC50 stood at 0.54 µM (≈ 0.0741 µg/mL).
`O=C1c2ccccc2C(=O)c2c1cnc1ccc(Cl)cc21` showed an MIC50 in series [4] of 1.03 µM (≈ 0.303 µg/mL). In addition, half-maximal inhibition in [5] (IC50) was put at 1.56 µM. Besides, the “Selectivity Index” value in [9] is 1.5. Moreover, the Activity with Salmonella typhimurium was found to be 1 µM. The compound also displayed an MIC99 in [12] of 1.35 µM (≈ 0.397 µg/mL).
The matching figures for `O=C1c2ccccc2C(=O)c2c1cnc1ccc(F)cc21`: 0.74 µM (≈ 0.205 µg/mL), 1.09 µM, 1.46, 1 µM and 1.38 µM (≈ 0.383 µg/mL).
On the same counts, the results for `Cc1ccc2ncc3c(c2c1)C(=O)c1ccccc1C3=O` are 0.88 µM (≈ 0.24 µg/mL), 1.48 µM, 1.69, 10 µM and 1.53 µM (≈ 0.418 µg/mL).
The matching figures for `O=C1c2ccccc2C(=O)c2c1cnc1ccccc21`: 1.2 µM (≈ 0.311 µg/mL), 1.51 µM, 1.26, 1 µM and 1.9 µM (≈ 0.493 µg/mL).
Turning to `COc1cccc2c3c(cnc12)C(=O)c1ccccc1C3=O`, in series [4], the MIC50 worked out at 1.66 µM (≈ 0.48 µg/mL). In series [5], this compound returned an IC50 of 2.4 µM. Also, the “Selectivity Index” value in series [9] worked out at 1.45. The Activity in the series on Salmonella typhimurium came to 10 µM. The same compound showed an MIC99 in [12] of 2.74 µM (≈ 0.793 µg/mL).
For the compound `COc1ccc2ncc3c(c2c1)C(=O)c1ccccc1C3=O`, the MIC50 in series [4] was 0.43 µM (≈ 0.124 µg/mL). Also, the IC50 in series [5] came to 0.95 µM. Besides, in [9], the “Selectivity Index” value was 2.22. Besides, in the series with Salmonella typhimurium, the Activity came out at 10 µM.
As to `Cc1cccc2c3c(cnc12)C(=O)c1ccccc1C3=O`, the MIC50 in series [4] was 3.68 µM (≈ 1.01 µg/mL). In addition, half-maximal inhibition in series [5] (IC50) required 3.96 µM. Moreover, in series [9], the “Selectivity Index” value turned out to be 1.08. Further, the Activity in the series on Salmonella typhimurium was 10 µM. Besides, the MIC99 in [12] was found to be 4.3 µM (≈ 1.18 µg/mL).

(Values after ChEMBL document CHEMBL1932987, “Straightforward palladium-mediated synthesis and biological evaluation of benzo[j]phenanthridine-7,12-diones as anti-tuberculosis agents” (Eur J Med Chem, 2012).)
